Assay results from different studies.
Protocols differ between the studies behind these lines.
BCHE: Cholinesterase (BCHE, Equus caballus, UniProt P81908)
SLC6A4: Sodium-dependent serotonin transporter (SLC6A4, Homo sapiens, UniProt P31645)
DRD1: D(1A) dopamine receptor (DRD1, Homo sapiens, UniProt P21728)

`COC(=O)[C@H](CCC(=O)Nc1cccc2c1ccn2Cc1cccc(C(N)=O)c1)NC(=O)OCc1ccccc1` has an IC50 of 3.6 µM (NAD-dependent protein deacetylase sirtuin-3, mitochondrial (SIRT3, Homo sapiens, UniProt Q9NTG7); enzyme activity, inhibitor).
`O=C(CNC(=S)NN=Cc1ccc([N+](=O)[O-])cc1)c1ccc(Cl)cc1` has an IC50 of 425 µM (BCHE; enzyme activity, inhibitor, Ellman).
With `CC=C1[C@H]2C=C(C)C[C@]1(N)c1cc(OCCCC)c(=O)[nH]c1C2` the IC50 was 16.9 µM (BCHE; enzyme activity, inhibitor, Ellman).
`CCOc1ccc(C=NNC(=S)NCC(=O)c2ccc(Cl)cc2)cc1` gave an IC50 of 334 µM (BCHE; enzyme activity, inhibitor, Ellman).
`CC=C1[C@H]2C=C(C)C[C@]1(N)c1cc(C#N)c(=O)[nH]c1C2` gave an IC50 of 1050 µM (BCHE; enzyme activity, inhibitor, Ellman).
The IC50 of `CC(=O)N1C[C@H](CCN2CC=C(c3c[nH]c4cc(Cl)ccc34)CC2)c2ccccc21` is reported as 0.0818 µM (SLC6A4; ligand displacement, radioligand; cell membranes).
`CN1C[C@H](C(=O)N[C@]2(C)O[C@@]3(O)[C@@H]4CCCN4C(=O)[C@H](Cc4ccccc4)N3C2=O)C[C@@H]2c3cccc4[nH]cc(c34)C[C@H]21` has an IC50 of 4.81 µM (DRD1; ligand displacement, radioligand).
`C#CCN(C)c1nc(NCCCC2CCN(Cc3ccccc3)CC2)c(C#N)cc1C#N` has an IC50 of 1.19 µM (BCHE; enzyme activity, inhibitor, Ellman).
`CC=C1[C@H]2C=C(C)C[C@]1(N)c1cc(OC)c(=O)[nH]c1C2` has an IC50 of 599 µM (BCHE; enzyme activity, inhibitor, Ellman).
For `Clc1ccc2c(C3CCN(CCc4c[nH]c5ccccc45)CC3)c[nH]c2c1`, the IC50 was 0.0021 µM (SLC6A4; ligand displacement, radioligand; cell membranes).
For `CC=C1[C@H]2C=C(C)C[C@]1(N)c1cc(N)c(=O)[nH]c1C2`, the IC50 was 525 µM (BCHE; enzyme activity, inhibitor, Ellman).
`C[C@H](N)Cn1ncc2ccc3c(c21)CCCO3` gave an IC50 of 138 µM (DRD1; ligand displacement, radioligand).
The IC50 of `NC(N)=S` is reported as 8.83 µM (Urease (Canavalia ensiformis, UniProt P07374); enzyme activity, inhibitor).
The IC50 of `O=P(O)(O)Oc1ccccc1OP(=O)(O)O` is reported as 69 µM (Signal transducer and activator of transcription 5A, SH2 (Homo sapiens, UniProt P42229); ligand displacement, FP).
